Experimental findings from ChEMBL document CHEMBL4229380, “Arylureas derived from colchicine: Enhancement of colchicine oncogene downregulation activity” (Eur J Med Chem, 2018) are described below.

In one test the test system is MCF7. As to the kind of experiment: Antiproliferative activity against human MCF7 cells after 2 days by MTT assay. The note with it: MCF7, 48 h. The format is functional, cell-based. The gist of the method:
(§1)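 Cells (5×10^3 per well) in DMEM with 10% FBS, glucose, glutamine and antibiotics were exposed to serial dilutions (stocks in DMSO) for 2 days at 37 °C, 5% CO2. MTT was added for 3 h, formazan was dissolved in DMSO and absorbance read at 490 nm. Viability was taken as % of untreated cells. IC50 was read graphically from three independent experiments.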
(In general: Tetrazolium dyes change colour on reduction, which living cells bring about.)

Test [1] deals with HT-29. Put plainly: Effect on VEGFR2 protein expression in human HT-29 cells assessed as VEGFR2 level at 20 nM after 48 hrs by ELISA. Format: functional. Put shortly:
(§2)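 HT-29 cells (1.5×10^5 per well, 24 h pre-culture) were treated 48 h and washed in PBS. They were lysed in Tris pH 7.4 buffer with detergents, phosphatase inhibitors, PMSF and protease inhibitors. Lysates were adjusted to 200 µg/mL protein (Bradford) and total c-Myc or VEGFR-2 was measured by sandwich ELISA kit. Values are % of DMSO control, ≥3 measurements.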

In test [2] the test system is HT-29. As to the kind of experiment: Effect on VEGF gene expression in human HT-29 cells assessed as VEGF level at 20 nM after 48 hrs by RT-qPCR analysis. Format: functional. Put shortly:
(§3)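 HT-29 cells at 70–80% confluence were seeded at 1.5×10^5 per well and left 24 h, then treated 48 h, with DMSO as control. Total RNA was extracted and VEGF-A, c-Myc and hTERT were quantified by TaqMan qPCR, normalized to β-actin and to living cell number. Results are % expression versus control, at least three measurements.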
In general terms: Quantitative PCR measures a nucleic acid by following its amplification.

In test [3] the test system is HT-29. As to the kind of experiment: Antiproliferative activity against human HT-29 cells after 2 days by MTT assay. The conditions noted are these: HT-29, 48 h. Format: functional, cell-based. Put shortly: as §1
Test [4] has as its system HT-29. Put plainly: Effect on hTERT gene expression in human HT-29 cells assessed as hTERT level at 20 nM after 48 hrs by RT-qPCR analysis. The format is functional. Put shortly: as §3
Test [5] has as its system HT-29. As to the kind of experiment: Induction of apoptosis in human HT-29 cells assessed as viable cells at 20 nM after 48 hrs by Annexin V-FITC staining-based flow cytometric analysis (reference value: 82 +/- 1%). The format is functional. The conditions noted are these: HT-29, 48 h, read-out: Activity. (Flow cytometry measures light scatter and fluorescence of single cells or particles in a stream.)

For test [6], the system named is HT-29. Put plainly: Effect on c-MYC gene expression in human HT-29 cells assessed as c-MYC level at 20 nM after 48 hrs by RT-qPCR analysis. The format is functional. Put shortly: as §3
Test [7] relates to HT-29. As to the kind of experiment: Effect on c-MYC protein expression in human HT-29 cells assessed as c-MYC level at 20 nM after 48 hrs by ELISA. Format: functional. Put shortly:
as §2

Test [8] concerns HT-29. As to the kind of experiment: Effect on VEGF protein expression in human HT-29 cells assessed as secreted VEGF level in culture media at 20 nM after 48 hrs by ELISA.
For another test, the system named is HEK293. Put plainly: Antiproliferative activity against human HEK293 cells after 2 days by MTT assay. Format: cell-based. The note with it: HEK293, 48 h. The gist of the method:
as §1

A further test relates to HeLa. Put plainly: Antiproliferative activity against human HeLa cells after 2 days by MTT assay. Format: functional, cell-based. The note with it: 48 h. The gist of the method: as §1
The subject of test [9] is HT-29. As to the kind of experiment: Induction of apoptosis in human HT-29 cells assessed as apoptotic cells at 20 nM after 48 hrs by Annexin V-FITC staining-based flow cytometric analysis (reference value: 13 +/- 3%). The format is functional.
The subject of test [10] is HT-29. Put plainly: Induction of apoptosis in human HT-29 cells assessed as necrotic cells at 20 nM after 48 hrs by Annexin V-FITC staining-based flow cytometric analysis (reference value: 2 +/- 6%). The format is functional.
Test [11] has as its system HT-29. As to the kind of experiment: Induction of apoptosis in human HT-29 cells assessed as viable cells at 1 nM after 48 hrs by Annexin V-FITC staining-based flow cytometric analysis (reference value: 82 +/- 1%). The format is functional. The note with it: HT-29, 48 h, read-out: Activity.
In test [12] the test system is HT-29. As to the kind of experiment: Induction of apoptosis in human HT-29 cells assessed as necrotic cells at 1 nM after 48 hrs by Annexin V-FITC staining-based flow cytometric analysis (reference value: 2 +/- 6%). The format is functional.
Test [13] concerns HT-29. As to the kind of experiment: Effect on hTERT gene expression in human HT-29 cells assessed as hTERT level at 1 nM after 48 hrs by RT-qPCR analysis. Format: functional. The gist of the method: as §3
Test [14] deals with HT-29. As to the kind of experiment: Effect on VEGF protein expression in human HT-29 cells assessed as secreted VEGF level in culture media at 1 nM after 48 hrs by ELISA.
The test system of test [15] is HT-29. As to the kind of experiment: Effect on VEGFR2 protein expression in human HT-29 cells assessed as VEGFR2 level at 1 nM after 48 hrs by ELISA. The format is functional. The gist of the method:
as §2

In test [16] the test system is HT-29. As to the kind of experiment: Induction of apoptosis in human HT-29 cells assessed as apoptotic cells at 1 nM after 48 hrs by Annexin V-FITC staining-based flow cytometric analysis (reference value: 13 +/- 3%). Format: functional.
The subject of test [17] is HT-29. As to the kind of experiment: Effect on c-MYC protein expression in human HT-29 cells assessed as c-MYC level at 1 nM after 48 hrs by ELISA. Format: functional. Put shortly: as §2
Test [18] relates to HT-29. As to the kind of experiment: Effect on VEGF gene expression in human HT-29 cells assessed as VEGF level at 1 nM after 48 hrs by RT-qPCR analysis. Format: functional. Put shortly:
as §3

The subject of test [19] is HT-29. Put plainly: Effect on c-MYC gene expression in human HT-29 cells assessed as c-MYC level at 1 nM after 48 hrs by RT-qPCR analysis. Format: functional. Put shortly: as §3
The test system of test [20] is HT-29. As to the kind of experiment: Induction of apoptosis in human HT-29 cells assessed as apoptotic cells at 25000 nM after 48 hrs by Annexin V-FITC staining-based flow cytometric analysis (reference value: 13 +/- 3%). The format is functional.
In test [21] the test system is HT-29. As to the kind of experiment: Effect on VEGF protein expression in human HT-29 cells assessed as secreted VEGF level in culture media at 25 uM after 48 hrs by ELISA.
The test system of test [22] is HT-29. Put plainly: Effect on VEGF gene expression in human HT-29 cells assessed as VEGF level at 25 uM after 48 hrs by RT-qPCR analysis. The format is functional. The gist of the method:
as §3

Test [23] has as its system HT-29. Put plainly: Effect on VEGFR2 protein expression in human HT-29 cells assessed as VEGFR2 level at 25 uM after 48 hrs by ELISA. The format is functional. The gist of the method: as §2
The subject of test [24] is HT-29. Put plainly: Induction of apoptosis in human HT-29 cells assessed as viable cells at 25000 nM after 48 hrs by Annexin V-FITC staining-based flow cytometric analysis (reference value: 82 +/- 1%). Format: functional. The conditions noted are these: HT-29, 48 h, read-out: Activity.
The subject of test [25] is HT-29. As to the kind of experiment: Induction of apoptosis in human HT-29 cells assessed as necrotic cells at 25000 nM after 48 hrs by Annexin V-FITC staining-based flow cytometric analysis (reference value: 2 +/- 6%). Format: functional.
Test [26] deals with HT-29. As to the kind of experiment: Effect on c-MYC protein expression in human HT-29 cells assessed as c-MYC level at 25 uM after 48 hrs by ELISA. Format: functional. The gist of the method: as §2
For test [27], the system named is HT-29. As to the kind of experiment: Effect on c-MYC gene expression in human HT-29 cells assessed as c-MYC level at 25 uM after 48 hrs by RT-qPCR analysis. The format is functional. Put shortly:
as §3

The subject of test [28] is HT-29. As to the kind of experiment: Effect on hTERT gene expression in human HT-29 cells assessed as hTERT level at 25 uM after 48 hrs by RT-qPCR analysis. Format: functional. The gist of the method: as §3

Turning to `COc1cc2c(c(OC)c1OC)-c1ccc(OC)c(=O)cc1[C@@H](NC(=O)Nc1ccccc1C(F)(F)F)CC2`, the half-maximal inhibitory concentration (IC50) (in general, the point on the concentration scale where inhibition reaches its midpoint) stood at 25 nM with MCF7, 15 nM in the test on HT-29 [3], 19 nM with HEK293 and 18 nM with HeLa. Moreover, the Activity in the test with HT-29 [1] is recorded as 100%; in the test with HT-29 [2], 101%; in the test on HT-29 [4], 107%; in the test on HT-29 [6] it was 107%; in the test on HT-29 [7], 99%; in the test with HT-29 [8], 82%. In addition, the Activity was found to be 4% in the test on HT-29 [9] and 1% in the test with HT-29 [10]. Also, the viability at 0.02 µM in the test with HT-29 [5] came to 96%.

Take `COc1cc2c(c(OC)c1OC)-c1ccc(OC)c(=O)cc1[C@@H](NC(=O)Nc1ccc(-c3ccccc3)cc1)CC2`: the half-maximal inhibitory concentration (IC50) in the test on MCF7 was 1.5 nM; with HT-29 [3], 1.2 nM; in the test on HEK293, 1.7 nM; in the test with HeLa, 12 nM. Further, the viability at 0.001 µM with HT-29 [11] was determined as 86%. The Activity is given as 3% in the test with HT-29 [12]; 60% in the test with HT-29 [13]; 72% with HT-29 [14]; 74% in the test on HT-29 [15]; 11% in the test with HT-29 [16]; 119% in the test on HT-29 [17]. In addition, the Activity is 72% in the test on HT-29 [18] and 85% with HT-29 [19].

For the compound `CCN(CC)CCNC(=O)c1c(C)[nH]c(/C=C2\C(=O)Nc3ccc(F)cc32)c1C` [SUNITINIB], the Activity in the test with HT-29 [20] was 22%; with HT-29 [21], 45%; with HT-29 [22] it was 46%; in the test on HT-29 [23] it was 90%; in the test on HT-29 [25], 3%; in the test on HT-29 [26], 100%. Also, the Activity with HT-29 [27] is on record as 47%; in the test with HT-29 [28], 68%. The viability at 25 µM in the test on HT-29 [24] turned out to be 75%.
